Results pooled from the literature.
Lines come from different studies, so protocols differ. pIC50: −log10 of the molar value. Values after ≈ are worked out from the molar mass of the structure shown.

The MIC of `Cc1ccc2nc(-c3ccc([N+](=O)[O-])cc3)n(Cc3ccccc3)c2c1` is reported as 16 µg/mL (≈ 46.6 µM) (Staphylococcus aureus; microbial growth, broth dilution; ATCC43300 MRSA; drug-resistant strain).
With `OCC(CCn1cnc2c(Cl)ncnc21)COCc1ccccc1` (stereo not drawn) the pIC50 was under 3.52 (Severe acute respiratory syndrome coronavirus; plaque formation, inhibitor; Vero C1008).
With `CCOC(=O)c1nnn(-c2cccc(NC(=O)Nc3ccc(Cl)c(Cl)c3)c2)c1C` the MIC was over 64 µg/mL (Escherichia coli; microbial growth, broth dilution; ATCC25922).
For `COc1ccc2c(C(=O)C(=O)NCCc3c[nH]c4ccccc34)cn(Cc3ccc(Cl)cc3)c2c1`, the pIC50 was under 4.00 (C4-2; cell growth or viability, MTT).
With `CN(C)c1ccc(-c2nc3ccccc3[nH]2)cc1` the MIC was 128 µg/mL (≈ 539 µM) (Staphylococcus aureus; microbial growth, broth dilution; ATCC43300 MRSA; drug-resistant strain).
`OCC1CC(n2cnc3c(Cl)ncnc32)C1CO` (stereo not drawn) has a pIC50 of under 3.52 (Severe acute respiratory syndrome coronavirus; plaque formation, inhibitor; Vero C1008).
The MIC of `Cc1ccc2[nH]c3c(c2c1)CCCC3NCCc1ccc(Br)cc1` (stereo not drawn) is reported as 2 µg/mL (≈ 5.22 µM) (Micrococcus luteus; microbial growth, broth dilution; DSM1790).
`COC(=O)c1cc(-c2cccc(NC(=S)Nc3ccc(C#N)cc3)c2)on1` gave an MIC of over 64 µg/mL (Escherichia coli; microbial growth, broth dilution; ATCC25922).
`CSc1ccc(-c2nc3ccccc3[nH]2)cc1` gave an MIC of 32 µg/mL (≈ 133 µM) (Staphylococcus aureus; microbial growth, broth dilution; ATCC43300 MRSA; drug-resistant strain).
With `O=C(O)c1cn(C2CC2)c2cc(N3CCNCC3)c(F)cc2c1=O` the inhibition zone was 0 mm (Micrococcus luteus; microbial growth; ATCC10240; 5 µg/mL, 20 h).
`Cc1ccc2nc(-c3ccc(Cl)cc3Cl)[nH]c2c1` gave an MIC of 128 µg/mL (≈ 462 µM) (Staphylococcus aureus; microbial growth, broth dilution; ATCC43300 MRSA; drug-resistant strain).
`OCC(CO)CCn1cnc2c(Cl)ncnc21` gave a pIC50 of under 3.52 (Severe acute respiratory syndrome coronavirus; plaque formation, inhibitor; Vero C1008).
With `COC(=O)c1cc(-c2cccc(NC(=O)Nc3ccccc3)c2)on1` the MIC was over 64 µg/mL (Escherichia coli; microbial growth, broth dilution; ATCC25922).
The pIC50 of `CSc1ncnc2c1ncn2[C@@H]1O[C@H](CO)[C@@H](O)[C@H]1O` is reported as under 3.52 (Severe acute respiratory syndrome coronavirus; plaque formation, inhibitor; Vero C1008).
The MIC of `Cc1ccc2nc(-c3ccc(F)cc3)[nH]c2c1` is reported as 128 µg/mL (≈ 566 µM) (Staphylococcus aureus; microbial growth, broth dilution; ATCC43300 MRSA; drug-resistant strain).
With `COC(=O)c1cc(-c2cccc(NC(=O)Nc3ccc(C)cc3)c2)on1` the MIC was over 64 µg/mL (Escherichia coli; microbial growth, broth dilution; ATCC25922).
The MIC of `c1ccc2[nH]c(-c3ccncc3)nc2c1` is reported as 256 µg/mL (≈ 1310 µM) (Staphylococcus aureus; microbial growth, broth dilution; ATCC43300 MRSA; drug-resistant strain).
With `Nc1ncnc2c([C@@H]3N[C@H](CO)[C@@H](O)[C@H]3O)c[nH]c12` the inhibition was 0.9% (Severe acute respiratory syndrome coronavirus; viral replication, inhibitor; Vero 76; 0.3 µM).
`COC(=O)c1cc(-c2cccc(NC(=S)Nc3ccc(F)cc3)c2)on1` has an MIC of over 64 µg/mL (Escherichia coli; microbial growth, broth dilution; ATCC25922).
For `C[C@]12CCC(=O)C(O)=C1CC[C@@H]1[C@@H]2CC[C@]2(C)C(=O)CC[C@@H]12`, the pIC50 was under 4.70 (HN-6; cell growth or viability; 72 h).
`Cc1ccc2nc(-c3ccc(Cl)c(Cl)c3)n(Cc3ccccc3)c2c1` has an MIC of 32 µg/mL (≈ 87.1 µM) (Staphylococcus aureus; microbial growth, broth dilution; ATCC43300 MRSA; drug-resistant strain).
`CCCCCCNC(=S)Nc1cccc(-c2cc(C(=O)OC)no2)c1` gave an MIC of over 64 µg/mL (Escherichia coli; microbial growth, broth dilution; ATCC25922).
`c1cc2c(ccc3c4c([nH]c32)CCCC4)cn1` gave a pIC50 of 5.10 (MDA-MB-468; cell growth or viability, MTT).
The MIC of `COC(=O)c1cc(-c2cccc(NC(=O)Nc3cccc(F)c3)c2)on1` is reported as over 64 µg/mL (Escherichia coli; microbial growth, broth dilution; ATCC25922).
The MIC of `Clc1ccc(-c2nc3ccccc3n2Cc2ccccc2)cc1` is reported as 256 µg/mL (≈ 803 µM) (Staphylococcus aureus; microbial growth, broth dilution; ATCC43300 MRSA; drug-resistant strain).
For `COC(=O)c1cc(-c2cccc(NC(=S)Nc3ccccc3)c2)on1`, the MIC was over 64 µg/mL (Escherichia coli; microbial growth, broth dilution; ATCC25922).
The pIC50 of `O=C(NCCc1c[nH]c2ccccc12)C(=O)c1cn(Cc2ccc(Cl)cc2)c2ccccc12` is reported as under 4.00 (C4-2; cell growth or viability, MTT).
